Reference: publication PMC5940269 (The Journal of Experimental Medicine, 2018)
Like-named read-outs stand apart in the source and are kept apart here.

Assays:
WT or NOMID BMMs = experiment: mRNA stability; assay type: cell-based, mouse; settings: LPS 3 h then 1 µg/ml actinomycin D plus inhibitor
Method in brief: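 WT and NOMID BMMs were stimulated with 100 ng/ml LPS for 3 h, then exposed simultaneously to 1 µg/ml actinomycin D and test compound, MK2 inhibitor or IKK2 inhibitor. Cells were lysed at 0, 2, 4 or 6 h. After RNA extraction and reverse transcription, SYBR green qPCR tracked decay of IL-1β, IL-6, NLRP3 and TNF-α mRNA. Triplicates, ≥3 independent experiments.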

p38α–PRAK = p38α–PRAK (Homo sapiens, UniProt Q16539); experiment: p38α–MK2 and p38α–PRAK assays; assay type: biochemical
Chain of p38α–PRAK (Q16539 whole entry): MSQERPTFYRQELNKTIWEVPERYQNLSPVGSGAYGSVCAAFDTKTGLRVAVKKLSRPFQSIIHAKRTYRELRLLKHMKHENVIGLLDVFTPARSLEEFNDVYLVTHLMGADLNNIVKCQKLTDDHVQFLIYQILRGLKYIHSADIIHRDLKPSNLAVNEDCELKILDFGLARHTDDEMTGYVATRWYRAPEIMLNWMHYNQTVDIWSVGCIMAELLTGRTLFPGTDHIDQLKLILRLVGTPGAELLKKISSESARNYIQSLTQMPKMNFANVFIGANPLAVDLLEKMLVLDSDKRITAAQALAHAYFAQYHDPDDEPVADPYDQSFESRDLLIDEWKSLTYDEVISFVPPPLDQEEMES
Chain of p38α–PRAK (Q8IW41 whole entry partner): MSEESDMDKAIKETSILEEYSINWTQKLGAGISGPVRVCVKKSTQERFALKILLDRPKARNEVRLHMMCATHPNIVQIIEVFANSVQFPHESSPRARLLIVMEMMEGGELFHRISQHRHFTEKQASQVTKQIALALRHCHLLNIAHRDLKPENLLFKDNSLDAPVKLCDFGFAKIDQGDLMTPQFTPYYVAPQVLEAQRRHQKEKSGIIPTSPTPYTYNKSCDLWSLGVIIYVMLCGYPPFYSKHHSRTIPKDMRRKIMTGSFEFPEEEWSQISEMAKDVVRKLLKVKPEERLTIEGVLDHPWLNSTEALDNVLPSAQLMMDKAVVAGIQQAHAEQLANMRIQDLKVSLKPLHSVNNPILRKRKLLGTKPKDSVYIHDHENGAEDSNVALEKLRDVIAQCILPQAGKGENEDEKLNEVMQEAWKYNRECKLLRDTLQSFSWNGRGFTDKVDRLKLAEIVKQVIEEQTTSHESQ

p38α–ATF2 = experiment: p38α–MK2 and p38α–ATF2 assays; assay type: biochemical
p38α–MK2 complex = experiment: Surface plasmon resonance analysis of p38α binding to immobilized MK2; settings: 10 nM p38α, immobilized GST-MK2
193 kinases = experiment: Kinase selectivity across the human kinome; assay type: biochemical; settings: CDD-450 tested at 5 µM
p38β = p38β (Homo sapiens, UniProt Q15759); experiment: Kinase selectivity, p38β; assay type: biochemical; settings: CDD-450 tested at 5 µM
Chain of p38β (Q15759 whole entry): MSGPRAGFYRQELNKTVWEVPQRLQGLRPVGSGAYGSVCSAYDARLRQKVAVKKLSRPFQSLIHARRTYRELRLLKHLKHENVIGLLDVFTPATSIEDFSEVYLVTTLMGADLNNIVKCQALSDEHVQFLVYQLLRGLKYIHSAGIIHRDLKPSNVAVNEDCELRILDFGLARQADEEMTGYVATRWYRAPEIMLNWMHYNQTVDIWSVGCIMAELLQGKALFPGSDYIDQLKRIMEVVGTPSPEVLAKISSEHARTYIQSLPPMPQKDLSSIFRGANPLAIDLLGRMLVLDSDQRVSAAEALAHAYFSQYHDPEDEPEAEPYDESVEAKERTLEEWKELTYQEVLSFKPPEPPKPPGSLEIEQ

[1] = test system: WT and NOMID bone marrow macrophages (BMMs); experiment: qPCR/Western analysis of LPS-induced expression in BMMs; assay type: cell-based, mouse; settings: for IL-18 expression: in vitro
Method in brief: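 WT and NOMID BMMs were preincubated 1 h with test compound or IKK2 inhibitor (0.5% DMSO final), then given 100 ng/ml LPS for 3 or 8 h. Transcripts were measured by SYBR green qPCR after RNA extraction and reverse transcription. Protein (NLRP3, pro-caspase-1) was measured by Western blot of RIPA lysates. Triplicates, ≥3 independent experiments.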

MK2 phosphorylation = experiment: Western blot of LPS-stimulated MK2 phosphorylation in BMMs; assay type: cell-based, mouse; settings: 10 µM CDD-450, 100 ng/ml LPS, WT BMMs
WT and NOMID BMMs = experiment: IL-1β secretion by LPS-primed BMMs; assay type: cell-based, mouse; settings: 100 ng/ml LPS 3 h; WT cells plus 15 µM nigericin 30 min
Method in brief: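 BMMs were derived over ~5 d in 1:10 CMG 14-12 supernatant (M-CSF source), plated at 10^4/well and kept 24 h. They were pretreated 1 h with vehicle (0.5% DMSO final), test compound or IKK2 inhibitor, then given 100 ng/ml LPS for 3 h without a media change. WT cells then received 15 µM nigericin for 30 min. IL-1β in conditioned media was measured by ELISA; triplicates, ≥3 independent experiments.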

[2] = test system: NLRP3 inflammasome / caspase-1; experiment: Microscopic analysis of active caspase-1; assay type: cell-based, mouse; settings: LPS-primed cells, 15 µM nigericin with 10 µM CDD-450, 30 min
Method in brief: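 BMMs were plated at 5 × 10^4/well for 24 h, primed with 100 ng/ml LPS for 3 h, then treated 30 min with 10 µM test compound and/or 15 µM nigericin. Active caspase-1 was labelled with FLICA FAM-YVAD-FMK (30 min, 37°C). Cells were washed, fixed in 10% buffered formalin and DAPI-counterstained, then imaged by fluorescence microscopy with image analysis.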

[3] = Cytotoxicity at efficacious concentrations; assay type: cell-based; settings: efficacious concentrations tested in this study; not depicted
[4] = test system: LPS-induced TNF-α expression; experiment: LPS-induced TNF-α production in mice fed inhibitor chow; assay type: in vivo; settings: CDD-450 chow 1,000 ppm; LPS 0.025 mg/kg for 1 h
Method in brief: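 Eight-week-old WT female mice (six/group) were fed normal chow or inhibitor chow (1,000 or 516 ppm). At the indicated weeks they were challenged i.v. with Salmonella typhosa LPS, 0.025 mg/kg in saline. Blood was collected by cardiac puncture 60 min later, and serum TNF-α was measured by ELISA.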

[5] = Body weight of WT mice on CDD-450 chow; assay type: in vivo
NOMID^c mice = experiment: NOMID^c mice; assay type: in vivo; settings: CDD-450 chow
Method in brief: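 Nlrp3fl(D301N)/+;Cre-ERTM mice (C57BL/6) were given tamoxifen i.p., 75 mg/kg every other day, three times weekly for 2 wk; Cre-ERTM littermates were controls. Three-month-old mice received normal or compound chow from 3 d before tamoxifen. Body weight (10–11/group) and survival (12–13/group) were scored every 2–3 d. Endpoint was 4 wk later: decalcified 5-µm bone sections were TRAP-stained and osteoclasts counted on trabecular and cortical surfaces (4–6 mice/group).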

WT BMMs = experiment: Osteoclast formation in vitro induced by RANKL; assay type: cell-based, mouse; settings: 50 ng/ml RANKL for 4 d
Method in brief: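 WT BMMs were plated at 5 × 10^3/well in 1:50 CMG supernatant plus RANKL with DMSO or test compound for 4 d, medium changed every other day, at 37°C, 5% CO2. Cells were fixed 10 min in 3.7% formaldehyde/0.1% Triton X-100, then TRAP-stained 30 min at room temperature. TRAP+ cells with ≥3 nuclei were scored as osteoclasts. Triplicates, ≥3 independent experiments.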

[6] = test system: human PBMC from CAPS patients and healthy control; experiment: IL-1β production and mRNA stability in human PBMC; assay type: cell-based
Method in brief: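 Human PBMC from a CAPS patient or healthy control. For secretion, cells were cultured 16 h at 32°C or 37°C with DMSO or test compound, or with 100 ng/ml LPS for 16 h at 37°C, and IL-1β in conditioned media was measured by ELISA. For mRNA stability, cells got 10 ng/ml LPS for 3 h, then 1 µg/ml actinomycin D plus inhibitor, were lysed at 0–6 h and analysed by SYBR qPCR. Triplicates, ≥2 independent experiments.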

RA synovial fibroblasts = experiment: IL-1β-induced responses in synovial fibroblasts from an RA patient; assay type: cell-based, human
Method in brief: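 Synovial fibroblasts from an RA patient were preincubated 1 h with inhibitors, then given 10 ng/ml IL-1β for 3 h, with transcripts measured by qPCR. For mRNA stability, IL-1β was added for 3 h, then 1 µg/ml actinomycin D plus test compound or IKK2 inhibitor, with cells lysed at 0, 2, 4 or 6 h. For p-MK2 (Thr334) Western blot, cells had 1 h preincubation with 10 µM test compound before IL-1β. Triplicates, ≥2 independent experiments.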

[7] = test system: LPS-induced production of TNF-α, IL-1β and IL-6; experiment: LPS-induced cytokine production in various in vitro systems and animal models; assay type: cell-based
Method in brief: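 U937 premonocytic cells, grown in RPMI 1640 with 10% FBS, were differentiated with 20 ng/ml PMA for 24 h. They were pretreated with vehicle or test compound, then stimulated with 100 ng/ml LPS for 4 h. TNF-α, IL-1β and IL-6 were measured in conditioned media.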

U937 cells = experiment: LPS-stimulated phosphorylation of signaling proteins in U937 cells; assay type: cell-based, human
Method in brief: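 U937 cells were differentiated into macrophages with 20 ng/ml PMA for 24 h. They were pretreated 1 h with vehicle (0.5% DMSO final) or test compound, then stimulated with 100 ng/ml LPS. Phosphorylation of signalling proteins was assessed by Western blotting, ELISA or MesoScale kits.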

SCW-induced arthritis = experiment: Streptococcal cell wall; assay type: in vivo, rat; settings: for paw swelling: oral gavage 2×/day from day 9, CDD-450 5 or 10 mg/kg, CDD-110 1.5 mg/kg
Method in brief: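 Adult female Lewis rats (180 g) received SCW preparation i.p. at 15 mg/kg, and acute paw edema was tracked on days 2–8. Paw volume was measured by plethysmometer every other day to day 21, and hind paws were scanned by µCT at day 21.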

Pharmacokinetics = experiment: Pharmacokinetics; parameters: species or system mice, rats, and dogs; settings: in vivo
cardiac hERG channel = cardiac hERG channel (Homo sapiens, UniProt Q12809); experiment: hERG channel inhibition
Chain of cardiac hERG channel (Q12809 whole entry): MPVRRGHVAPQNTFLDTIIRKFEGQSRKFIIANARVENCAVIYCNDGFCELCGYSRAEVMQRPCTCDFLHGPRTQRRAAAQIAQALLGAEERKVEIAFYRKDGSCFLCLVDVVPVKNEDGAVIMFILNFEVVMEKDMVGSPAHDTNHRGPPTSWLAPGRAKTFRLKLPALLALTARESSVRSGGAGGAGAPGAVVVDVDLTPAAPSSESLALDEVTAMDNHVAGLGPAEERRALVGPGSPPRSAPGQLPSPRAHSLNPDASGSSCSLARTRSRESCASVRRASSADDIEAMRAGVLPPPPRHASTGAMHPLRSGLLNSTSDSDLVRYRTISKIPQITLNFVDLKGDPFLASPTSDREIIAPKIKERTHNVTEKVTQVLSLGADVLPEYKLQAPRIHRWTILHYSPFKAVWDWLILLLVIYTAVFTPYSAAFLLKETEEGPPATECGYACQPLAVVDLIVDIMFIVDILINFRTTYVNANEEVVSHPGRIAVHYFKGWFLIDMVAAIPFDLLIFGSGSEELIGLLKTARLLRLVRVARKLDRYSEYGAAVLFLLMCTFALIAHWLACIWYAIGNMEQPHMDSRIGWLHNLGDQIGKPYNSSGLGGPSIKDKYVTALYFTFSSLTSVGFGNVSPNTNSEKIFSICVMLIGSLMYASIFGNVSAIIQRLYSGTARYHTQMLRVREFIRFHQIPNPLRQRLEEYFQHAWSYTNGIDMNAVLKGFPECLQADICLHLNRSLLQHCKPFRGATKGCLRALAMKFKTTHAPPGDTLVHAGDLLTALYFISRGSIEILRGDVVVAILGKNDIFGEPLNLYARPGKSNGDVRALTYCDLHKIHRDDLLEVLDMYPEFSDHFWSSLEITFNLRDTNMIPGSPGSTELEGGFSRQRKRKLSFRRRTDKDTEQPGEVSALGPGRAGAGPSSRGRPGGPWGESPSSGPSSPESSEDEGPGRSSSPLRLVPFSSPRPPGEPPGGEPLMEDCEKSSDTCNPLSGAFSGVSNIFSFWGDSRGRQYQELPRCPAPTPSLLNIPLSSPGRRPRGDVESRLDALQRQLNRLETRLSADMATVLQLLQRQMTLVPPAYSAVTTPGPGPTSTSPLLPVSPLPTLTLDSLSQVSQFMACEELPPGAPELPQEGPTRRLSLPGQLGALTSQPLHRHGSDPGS

[8] = In vivo tolerability, 14 consecutive days oral gavage; settings: rat
[9] = 100 ng/ml LPS, inhibitor preincubated 1 h
[10] = 10 ng/ml IL-1β 3 h then actinomycin D

## Cc1ccc(-c2ccc3c(ccc4sc5c(c43)NC[C@@H](C)NC5=O)n2)cn1 [PF-3644022, reference compound]
WT or NOMID BMMs
  degradation of IL-1β mRNA: promoted the degradation
  degradation of TNF-α mRNA: promoted the degradation

## Cc1cnc(-c2ccnc(C(C)(C)O)n2)cc1-n1c(C)cc(OCc2ncc(F)cc2F)c(Cl)c1=O [CDD-450]
p38α–PRAK
  fold more potent in inhibiting p38α–MK2 than p38α–PRAK: at least 700 ×
p38α–ATF2
  fold more potent in inhibiting p38α–MK2 than p38α–ATF2: at least 700 ×
p38α–MK2 complex
  stabilization of the p38α–MK2 complex (increased t1/2) relative to p38α–MK2 alone: 47.5 ×
193 kinases
  potency differential for inhibiting the 193 kinases tested: > 350 ×
p38β
  cross-reactivity on p38β: crossed over
[1]; 100 ng/ml LPS
  NLRP3 expression: no effect
  IL-18 expression: no direct effect
[1]; [9]
  LPS-induced IL-1β mRNA expression: inhibited
  LPS-induced IL-6 mRNA expression: inhibited
  LPS-induced TNF-α mRNA expression: inhibited
[1]; not depicted
  expression of NLRP3 interacting partners ASC, caspase-1 and NEK7: no effect
MK2 phosphorylation
  LPS-stimulated MK2 phosphorylation at 15 and 30 min: inhibited
  LPS-stimulated MK2 phosphorylation at 180 min: little effect
WT or NOMID BMMs
  decay of NLRP3 mRNA: no effect
  degradation of IL-1β mRNA: promoted the degradation
  degradation of IL-6 mRNA: promoted the degradation
WT and NOMID BMMs
  IL-1β secretion by LPS-primed WT and NOMID BMMs: inhibited
[2]
  nigericin-induced activation of caspase-1 (fluorescent foci): no effect
[3]
  cytotoxicity: not cytotoxic
[4]
  persistence of efficacy in blocking LPS-induced TNF-α expression after dosing: up to 4 wk
[5]; WT mice
  tolerability of concomitant exposure to CDD-450 chow and tamoxifen: not well tolerated
[5]; no tamoxifen
  body weight of WT mice, CDD-450 chow versus normal chow: gained body weight undistinguishably
[5]; tamoxifen for 2 wk
  body weight of WT mice, CDD-450 chow plus tamoxifen, compared with normal chow: lost body weight
NOMID^c mice
  body weight loss of NOMID^c mice versus untreated NOMID^c mice: lost significantly less body weight
  increased number of osteoclasts on trabecular and cortical bone surfaces: prevented
NOMID^c mice; untreated: ∼35% skin lesions, 20% died
  skin lesions and death over the 7-wk period: neither occurred
WT BMMs
  in vitro osteoclast formation induced by RANKL: inhibited
[6]; 10 ng/ml LPS 3 h then actinomycin D
  IL-1β mRNA instability in human PBMC: promoted
[6]; 100 ng/ml LPS 16 h at 37°C
  LPS-stimulated IL-1β secretion by healthy control PBMC: reduced
[6]; 16 h at 32°C, spontaneous
  IL-1β secretion by CAPS PBMC: reduced
[6]; not depicted
  degradation of TNF-α mRNA induced by LPS in human PBMC: accentuated
RA synovial fibroblasts; 10 ng/ml IL-1β 3 h
  IL-1β mRNA levels induced by IL-1β: decreased
RA synovial fibroblasts; [10]
  degradation of TNF-α mRNA induced by IL-1β: accentuated
  loss of IL-1β transcripts: accelerated
RA synovial fibroblasts; 10 µM CDD-450, 10 ng/ml IL-1β
  MK2 phosphorylation induced by IL-1β: blocked
[7]; read-out: IC50, LPS-induced production of IL-1β
  IC50: 1 to 10 nM
[7]; read-out: IC50, LPS-induced production of IL-6
  IC50: ~100 nM
[7]; read-out: IC50, LPS-induced production of TNF-α
  IC50: 1 to 10 nM
U937 cells
  LPS activation of the ERK1/2 pathway: no inhibitory effect
  LPS activation of the JNK pathway: no inhibitory effect
  MK2 phosphorylation induced by LPS: blocked
SCW-induced arthritis; 5 mg/kg CDD-450 2×/day
  joint destruction, 3D µCT reconstruction: joint protective effects
SCW-induced arthritis
  paw swelling: inhibited
SCW-induced arthritis; µCT at day 21
  bone mineral density: preserved
Pharmacokinetics
  half-life: long
  volume of distribution: high
Pharmacokinetics; po
  oral bioavailability: high
Cardiac hERG channel
  inhibition of the cardiac hERG channel: did not inhibit
[8]
  well tolerated exposure relative to the predicted Cmax efficacious exposure: > 30 ×

## CNC(=O)c1ccc(C)c(-n2c(C)cc(OCc3ccc(F)cc3F)c(Br)c2=O)c1 [CDD-110, reference compound]
SCW-induced arthritis
  paw swelling: inhibited

## CN1CCN(c2cc(C(=O)Nc3ccc4c(c3)-c3c(c(C(N)=O)nn3-c3ccc(F)cc3)CC4)c(Cl)cn2)CC1 [PHA-408, reference compound]
[1]; 100 ng/ml LPS
  NLRP3 expression: decreased
  IL-18 expression: decreased
[1]; [9]
  LPS-induced IL-1β mRNA expression: inhibited
WT and NOMID BMMs
  IL-1β secretion by LPS-primed WT and NOMID BMMs: inhibited
